Shown are actives, neighbours in structure and some others; about 3.4% of the full set was active somewhere.
S100A4 inh HTS – S100A4-myosin IIA interaction inhibition | P26447 | S100A4/TAMRA-MyoIIA peptide fluorescence polarization | inhibition, % at 10.7 µM | 0.14% of 360,000 active | AID 652163;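 active = mean inhibition of at least 70% across replicates, with every replicate also reaching that level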
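Assay system: human S100A4 monomer with TAMRA-labelled myosin IIA peptide / Buffer or medium: Calcium-containing HEPES buffer, pH 7.2 / Reagent: TAMRA-labelled myosin IIA heavy-chain peptide probe, 5 nM / Compound: one dose per compound / Timing: polarization read 5 min after assay mix addition, stable 5–60 min / Benchmarks: neutral control DMSO, positive control TFP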
rRNA inh HTS – selective bacterial rRNA inhibition in E. coli. E. coli WT GFP vs humanized-ribosome RFP mutants, fluorescence, 24 h; hits give low values; DMSO median 0, no signal -100. GFP signal change (wild-type ribosome), % (test concentration not listed). 1.6% of 350,000 active. AID 720706;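 active = significant combined selectivity score with lowered wild-type GFP, culture density cut under 30%, mutant RFP and density less affected; inactive = any of these conditions unmet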
E-sel inducer – E-selectin induction on HUVECs; 0.37% of 260,000 active; P16581; HUVEC E-selectin immunofluorescence imaging; normalized: neutral wells 0, TNF-alpha wells 100; AID 686992; activation, % at 7.58 µM;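 active = mean E-selectin-positive cell signal at least 10% of the positive control, reached in at least 60% of replicates, without over 20% cell loss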
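material = human umbilical vein endothelial cells (HUVEC), E-selectin induction | quantity = 3,000 cells/well | medium = EGM-2 growth medium on 0.1% gelatin-coated wells | technique = immunofluorescence imaging | read-out basis = % PE-positive cells | control set = TNF-alpha positive control, DMSO neutral control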
SIRT5 inh – sirtuin-5 (human) deacylase inhibition; AID 652115; inhibition, % at 15 µM; Q9NXA8; Purified SirT5, succinyl-peptide AMC, trypsin-coupled fluorescence; 1.1% of 330,000 active; in the data active = inhibition above about 15%
ERAP1 HTS inh – blocks human ERAP1 aminopeptidase activity. Q9NZ08. recombinant ERAP1, Leu-AMC fluorescence, 60 min. inhibition, % at 10.7 µM. 0.15% of 340,000 active;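 active = mean replicate inhibition of at least 30%, or all replicates individually reaching that 30% level; inactive = mean below 30% and not every replicate reaching it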;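 note: 0% = neutral control wells and 100% = L-leucinethiol positive control wells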
AF4-AF9 inh – MLL-AF4/AF9 protein interaction inhibition | inhibition, % at 10 µM | AID 651704 | 0.47% of 350,000 active | AlphaScreen, biotin-AF4 peptide binding to FLAG-AF9;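 active = every replicate reaching a set inhibition limit, whatever the replicate mean, cut at about 25% in these data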;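 note: 0% = plate neutral control median and 100% = total signal loss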
Target sequence (P42568 whole entry, looked up): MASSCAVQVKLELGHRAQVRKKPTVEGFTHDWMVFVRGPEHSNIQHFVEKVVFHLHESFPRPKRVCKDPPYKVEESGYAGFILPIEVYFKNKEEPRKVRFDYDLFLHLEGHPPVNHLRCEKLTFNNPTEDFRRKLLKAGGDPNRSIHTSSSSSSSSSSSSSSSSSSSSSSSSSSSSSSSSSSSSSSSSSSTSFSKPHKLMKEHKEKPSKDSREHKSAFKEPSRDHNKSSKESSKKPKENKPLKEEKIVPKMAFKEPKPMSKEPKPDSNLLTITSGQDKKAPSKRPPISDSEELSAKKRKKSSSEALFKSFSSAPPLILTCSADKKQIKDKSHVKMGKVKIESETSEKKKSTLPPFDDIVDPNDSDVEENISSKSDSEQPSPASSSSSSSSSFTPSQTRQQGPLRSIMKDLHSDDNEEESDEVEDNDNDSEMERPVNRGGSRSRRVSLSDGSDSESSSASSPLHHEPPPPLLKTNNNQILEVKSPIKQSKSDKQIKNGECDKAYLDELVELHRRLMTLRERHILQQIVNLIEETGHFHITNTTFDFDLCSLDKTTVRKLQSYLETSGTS
* marks the source's active call; other numbers are inactive results; . = no result shown; ! = not confirmed by another sample.

SMILES | S100A4 inh HTS | rRNA inh HTS | E-sel inducer | SIRT5 inh | ERAP1 HTS inh | AF4-AF9 inh
CCN1CCN(C(=O)/C=C/c2ccc(OC)cc2)CC1 | -16 | 22 | . | 0 | -3 | -8
O=[N+]([O-])c1cccc(NC(=S)N2CCc3ccccc3C2)c1 | -9 | -31* | 2 | 0 | -2 | 1
CN1CCN(CCCNc2nc3ccccc3c3nc(-c4ccccc4)nn23)CC1 | 8 | -2 | 3 | -5 | -3 | 19
Cc1cc(C)cc(NC(=O)Nc2ccc(-n3ccc(C(F)(F)F)n3)cc2)c1 | -3 | -2 | 46* | -1 | -1 | 1
COc1ccc(CN(C)C[C@@H]2Oc3c(NC(=O)CCCCCC(=O)Nc4ccccc4N)cccc3C(=O)N([C@H](C)CO)C[C@H]2C)cc1 | -44 | -9 | 0 | 0 | 4 | 1
CNC[C@H]1Oc2ccc(N(C)C)cc2C(=O)N(C)C[C@@H]1C | . | 1 | . | . | . | .
COCC(C)n1c(C)cc(C(=O)COC(=O)CCc2nc3ccccc3c(=O)[nH]2)c1C (centres undefined) | -4 | -17 | 0 | 20* | -1 | 4
Oc1c(CNc2ccccc2)cc(COCc2ccccc2)c2cccnc12 | 2 | -30 | 0 | -3 | -2 | 68*
COc1ccc(NC(=O)N(C)C[C@H]2Oc3ccc(NC(=O)Cn4cnnn4)cc3CC(=O)N([C@H](C)CO)C[C@@H]2C)cc1 | 7 | -1 | . | 2 | 0 | -2
CCc1ccc(S(=O)(=O)Nc2cc(SCC(=O)O)c(O)c3ccccc23)cc1 | 3 | -11 | . | 1 | 1 | -2
CCC(=O)N1CC2(C1)[C@H](c1ccccc1)[C@H](CO)N2C(=O)c1ccccc1 | 3 | 3 | 0 | -5 | 2 | -1
Cc1ccc(N=Nc2cc(C)ccc2N)cc1 | -4 | -53* | . | 0 | 4 | 10
CCCCC[C@H](C)N1C[C@H](COCc2ccccc2)Oc2cc(N3CCC[C@@H]3CO)ccc2S1(=O)=O | -4 | 6 | 0 | 0 | 9 | -2
COCC(=O)N1C[C@H](C)[C@@H](OC)CN(C)C(=O)c2cc(NC(=O)Nc3ccccc3)ccc2OC[C@@H]1C | -4 | 1 | 0 | 4 | 3 | 4
CCNC(=S)Nc1ccc2cn[nH]c2c1 | . | . | -1 | . | . | .
C[C@@H]1CCCCO[C@@H](CN(C)C(=O)c2ccccc2)[C@H](C)CN([C@H](C)CO)C(=O)c2cc(NS(=O)(=O)c3cccs3)ccc2O1 | 28 | -9 | . | -5 | 2 | 1
COC(=O)C(Cc1ccccc1)NC(=O)C12CC3CC(CC(C3)C1)C2 (centres undefined) | 0 | -34* | 4 | -3 | 0 | 2
CCC(=O)N1CC(=O)N2[C@H](CO)[C@H](c3ccc(C#CCC(C)C)cc3)[C@@H]2C1 | -3 | 3 | 0 | 16* | 3 | -6
COc1ccc(S(=O)(=O)NC[C@H]2CC[C@H]3[C@H](CN3Cc3cc(F)ccc3F)O2)cc1 | 7 | . | . | 3 | -2 | -1
O=C(O)/C=C/C(=O)Nc1ccc(C2(c3ccc(NC(=O)/C=C/C(=O)O)cc3)c3ccccc3-c3ccccc32)cc1 | -8 | -10 | . | 16* | 0 | -1
CCOc1ccc(/C=N/NC(=O)c2ccccc2C)cc1CN1CC2CC(C1)c1cccc(=O)n1C2 (centres undefined) | 94* | -6 | . | . | -2 | .
C[C@H](NC(=O)[C@H](Cc1ccccc1)n1c(=O)[nH]c2ccccc2c1=O)C(=O)N1CCC(C(=O)O)CC1 | 2 | 7 | . | 15* | -2 | -2
O=C1N=C(N2CCN(c3ccccc3)CC2)S/C1=C/c1ccco1 | -7 | -38* | . | 0 | 2 | 5
CNC[C@H]1Oc2cc(C#CCN(C)C)ccc2S(=O)(=O)N([C@H](C)CO)C[C@@H]1C | -2 | 3 | -1 | -2 | 1 | 16
Cc1cccc(-c2ccc([C@@H]3[C@H](CO)N4CCCCN(S(=O)(=O)c5cccc(C)c5)C[C@@H]34)cc2)c1 | 0 | -28* | -1 | 4 | -2 | -1
CN1C(=O)C(O)(c2sc(N)nc2-c2ccccc2)c2ccccc21 (centres undefined) | 0 | . | . | 21* | -2 | .
COc1ccc2sc(N(CCN(C)C)C(=O)/C=C/c3cccs3)nc2c1 | -3 | -20 | -2 | 2 | 12 | 33*

Screening results: PubChem BioAssay, Broad Institute
